# Results from different studies.
# EGFR L858R: Epidermal growth factor receptor (EGFR, Homo sapiens, UniProt P00533, L858R)
# EGFR G719C: Epidermal growth factor receptor (EGFR, Homo sapiens, UniProt P00533, G719C)
# EGFR del746-750: Epidermal growth factor receptor (EGFR, Homo sapiens, UniProt P00533, del746-750)
# EGFR L858R/T790M: Epidermal growth factor receptor (EGFR, Homo sapiens, UniProt P00533, L858R/T790M)
SMILES,target,test,setting,endpoint,result
COc1ccc2[nH]c3c4[nH]c5ccc(OC)cc5c4c4c(c3c2c1)C(=O)NC4=O,EGFR L858R,binding,1 µM,remaining binding,50%
CC#CC(=O)N1CCC[C@H]1c1nc(-c2ccc(C(=O)Nc3ccccn3)cc2)c2c(N)nccn12,EGFR G719C,"enzyme activity, inhibitor",1 µM,inhibition,3%
CCCCC(=O)Nc1ccc(-c2ccc3ncn(CCC)c(=O)c3c2)cn1,EGFR del746-750,"binding, competition with immobilised ligand",0.5 µM,remaining binding,95%
C=CC(=O)N1CCC([C@@H]2CCNc3c(C(N)=O)c(-c4ccc(Oc5ccccc5)cc4)nn32)CC1,EGFR G719C,cell-free assay,1 µM,inhibition,92%
C1=C/COCc2cc(ccc2OCCN2CCCC2)Nc2nccc(n2)-c2cccc(c2)COC/1,EGFR L858R,binding,0.1 µM,remaining binding,71%
CN1CCN(C(=O)c2ccc(NC(=O)Nc3ccc(N(C)c4ccnc(Nc5ccc(CS(C)(=O)=O)cc5)n4)cc3)cc2)CC1,EGFR del746-750,binding,1 µM,remaining binding,87%
COc1ccc2oc(-c3ccc4nc(N)oc4c3)c/c(=N\c3ccccc3NC(=O)CCN)c2c1,EGFR L858R/T790M,cell-free assay,1 µM,remaining signal,106%
CO[C@@H]1[C@H](N(C)C(=O)c2ccccc2)C[C@H]2O[C@]1(C)n1c3ccccc3c3c4c(c5c6ccccc6n2c5c31)C(=O)NC4,"Epidermal growth factor receptor (EGFR, Homo sapiens, UniProt P00533)","enzyme activity, inhibitor",1 µM,inhibition,55%
Cc1ccc(NC(=O)c2ccnc(C(F)(F)F)c2)cc1-c1cc(OCCO)nc(N2CCOCC2)c1,EGFR L858R/T790M,binding,1 µM,remaining binding,84%
